Measurements as given in ChEMBL document CHEMBL1157559, “Synthesis and biological evaluation of novel pyrazolyl-2,4-thiazolidinediones as anti-inflammatory and neuroprotective agents” (Bioorg Med Chem, 2010).
pIC50: −log10 of the molar value. The source made the active and inactive calls. No cut-off for these calls is given here.

Columns and labels:
[1] = tested on: Rattus norvegicus; test: Antiinflammatory activity in po dosed Wistar albino rat acute inflammatory model assessed as inhibition of formalin-induced paw edema administered 1 hr before formalin challenge measured after 3 hrs by plethysmometer; type: functional
Outline: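 Rats dosed orally at 5, 10, 20, 40 and 50 mg/kg body weight. Edema volume inhibition measured 3 h after subplantar formalin (2%, 0.1 mL), and ED50 determined from these doses.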

[2] = tested on: SH-SY5Y; test: Neuroprotective activity in human SH-SY5Y cells assessed as inhibition of LPS, IFN-gamma-stimulated THP1 cellular supernatant-induced cytotoxicity after 72 hrs by LDH assay; type: functional, cell-based
Outline: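 SH-SY5Y cells plated 24 h, then medium replaced with supernatant from THP-1 cells stimulated with LPS + IFN-γ for 48 h. Compound added directly to the SH-SY5Y cells at the time of transfer. Cell death measured by LDH release after 72 h; 4–6 independent experiments.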

[3] = tested on: Rattus norvegicus; test: Gastrointestinal toxicity in Wistar albino rat assessed as ulceration at 100 mg/kg/day, po administered twice daily for 3 days; type: organism-based; parameters: route oral; settings: in vivo, 72 h
Outline: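 Male rats 180–200 g, groups of five, fasted 12 h with water available. Compounds given orally as two equal doses at 0 and 12 h, 100 mg/kg per day, for three successive days; vehicle control 1% gum acacia. Rats killed 6 h after last dose. Stomach opened along greater curvature, washed with cold saline and inspected under 3× lens for hyperemia, hemorrhage, erosions or ulcers.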

[4] = biological target: T1, Prostaglandin G/H synthase 1 (Ovis aries) (UniProt P05979); test: Inhibition of ovine COX1 at 10 uM
T1 sequence (whole entry): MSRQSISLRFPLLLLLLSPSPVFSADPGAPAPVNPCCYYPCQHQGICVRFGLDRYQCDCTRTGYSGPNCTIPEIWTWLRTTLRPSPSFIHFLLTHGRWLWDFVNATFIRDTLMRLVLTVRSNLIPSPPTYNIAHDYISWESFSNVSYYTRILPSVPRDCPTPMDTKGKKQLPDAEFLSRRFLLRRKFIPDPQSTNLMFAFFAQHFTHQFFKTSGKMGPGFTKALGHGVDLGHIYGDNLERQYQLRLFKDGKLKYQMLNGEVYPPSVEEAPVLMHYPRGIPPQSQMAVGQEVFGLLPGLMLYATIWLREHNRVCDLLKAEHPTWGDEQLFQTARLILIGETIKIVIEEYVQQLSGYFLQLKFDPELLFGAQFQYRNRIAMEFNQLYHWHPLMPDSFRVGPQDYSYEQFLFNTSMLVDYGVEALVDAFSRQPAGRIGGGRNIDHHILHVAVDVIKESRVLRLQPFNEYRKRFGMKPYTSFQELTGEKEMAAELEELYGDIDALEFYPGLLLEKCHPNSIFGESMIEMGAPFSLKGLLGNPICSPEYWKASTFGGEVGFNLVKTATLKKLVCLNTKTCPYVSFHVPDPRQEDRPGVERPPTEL
Outline: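 Kit assay with ovine COX-1, run per manufacturer's protocol. Read-out was percent inhibition of prostaglandin production, with compound at 10 µM and three experiments.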

[5] = tested on: Rattus norvegicus; test: Antiinflammatory activity in Wistar albino rat acute inflammatory model assessed as inhibition of formalin-induced paw edema at 20 mg/kg, po administered 1 hr before formalin challenge measured after 4 hrs by plethysmometer relative to control; type: functional; parameters: scale not given: the % may be the effect or the level left
Outline: (§1)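 Male Wistar rats, 180–200 g, groups of five. Test compound 20 mg/kg po; 1 h later 0.1 mL 2% formalin injected subplantar into left hind paw under light ether anesthesia. Paw volume by water plethysmometer at 0 and 1, 2, 3, 4 h after formalin. % inhibition = (Vt−V0)control minus (Vt−V0)treated, divided by (Vt−V0)control ×100. Mean ± SEM, ANOVA with Student–Newman–Keuls.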

[6] = tested on: SH-SY5Y; test: Neuroprotective activity in human SH-SY5Y cells assessed as inhibition of H2O2-induced cytotoxicity after 72 hrs by LDH assay; type: functional, cell-based
Outline: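 SH-SY5Y cells plated in DMEM-F12 with 5% FBS. After 24 h, medium replaced with medium containing H2O2 (500 µM in methods, 250 µM in figure legend), and compound added directly at that time. Cell death measured by LDH release 72 h later.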

[7] = tested on: THP-1; test: Inhibition of MCP1 release in human THP1 cells after 24 hrs by ELISA; type: functional, cell-based
Outline: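 THP-1 cells pretreated 15 min with compound, then stimulated with LPS 0.5 µg/mL plus IFN-γ 150 U/mL. After 24 h, MCP-1 (ng/mL) measured in cell-free medium by ELISA.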

[8] = tested on: SH-SY5Y; test: Antineurotoxicity in human SH-SY5Y cells assessed as inhibition human THP1 cell supernatant-induced cytotoxicity compound pretreated 24 to 48 hrs to THP1 cells measured after 72 hrs of supernatant addition; type: functional, cell-based
Outline: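 THP-1 cells in DMEM-F12 with 5% FBS, pretreated 15 min with compound or DMSO, then stimulated with LPS 0.5 µg/mL plus IFN-γ 150 U/mL for 24 or 48 h. Cell-free supernatant transferred to SH-SY5Y cells plated 24 h earlier. After 72 h, viability by LDH release and MTT. IC50 from curves of at least three independent experiments.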

[9] = tested on: Rattus norvegicus; test: Antiinflammatory activity in Wistar albino rat acute inflammatory model assessed as inhibition of formalin-induced paw edema at 20 mg/kg, po administered 1 hr before formalin challenge measured after 3 hrs by plethysmometer relative to control; type: functional; parameters: scale not given: the % may be the effect or the level left; outline: as §1
[10] = Acute toxicity in po dosed Swiss albino mouse after 24 hrs; type: organism-based; settings: in vivo, read-out: ALD50
Outline: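 Four groups of five Swiss albino mice (20–30 g), fasted 24 h beforehand, given compounds orally at graded doses of 0–300 mg/kg. Mortality recorded at each dose level after 24 h to estimate the acute lethal dose (ALD50).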

[11] = tested on: Rattus norvegicus; test: Antiinflammatory activity in Wistar albino rat acute inflammatory model assessed as inhibition of formalin-induced paw edema at 20 mg/kg, po administered 1 hr before formalin challenge measured after 2 hrs by plethysmometer relative to control; type: functional; parameters: scale not given: the % may be the effect or the level left; outline: as §1
[12] = biological target: T2, Prostaglandin G/H synthase 2 (Homo sapiens) (UniProt P35354); settings: at 10 µM
T2 sequence (whole entry): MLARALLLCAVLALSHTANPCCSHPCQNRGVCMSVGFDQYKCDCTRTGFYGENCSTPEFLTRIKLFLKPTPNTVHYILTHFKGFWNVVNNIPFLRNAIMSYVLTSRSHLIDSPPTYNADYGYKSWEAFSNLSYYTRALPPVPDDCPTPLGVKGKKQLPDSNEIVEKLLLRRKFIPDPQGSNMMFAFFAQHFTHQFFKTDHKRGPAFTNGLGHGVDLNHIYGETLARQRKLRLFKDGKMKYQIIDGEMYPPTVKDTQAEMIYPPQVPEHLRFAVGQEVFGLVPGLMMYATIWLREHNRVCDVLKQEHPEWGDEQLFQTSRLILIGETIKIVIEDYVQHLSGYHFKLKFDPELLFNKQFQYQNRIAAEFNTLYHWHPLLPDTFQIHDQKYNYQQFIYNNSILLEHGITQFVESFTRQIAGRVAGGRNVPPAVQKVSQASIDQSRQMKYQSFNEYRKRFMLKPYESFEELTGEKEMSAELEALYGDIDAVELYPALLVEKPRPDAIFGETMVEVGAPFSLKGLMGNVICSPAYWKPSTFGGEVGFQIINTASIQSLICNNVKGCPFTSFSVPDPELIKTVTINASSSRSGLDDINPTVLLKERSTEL

**Q.** Which ED50 [1] does the source give for O=C1NC(=O)/C(=C/c2cn(-c3ccc([N+](=O)[O-])cc3)nc2-c2ccc(Cl)cc2)S1 here?
**A.** Its ED50 is 15.2 mg/kg.

**Q.** And the inhibition [2]?
**A.** The inhibition was “inactive”.

**Q.** And the Activity [3]?
**A.** The Activity was 0%.

**Q.** And the inhibition [4]?
**A.** Its inhibition is 28.4%.

**Q.** What about the Activity [5] of the same compound?
**A.** Its Activity is 68%.

**Q.** What about the inhibition [6] of the same compound?
**A.** Its inhibition is “inactive”.

**Q.** What about the inhibition [7] of the same compound?
**A.** The inhibition was “inactive”.

**Q.** And the pIC50 [8]?
**A.** The pIC50 was 5.70.

**Q.** What about the Activity [9] of the same compound?
**A.** The Activity was 68%.

**Q.** What about the LD50 at 24 h [10] of the same compound?
**A.** The LD50 at 24 h was greater than 300 mg/kg.

**Q.** And the Activity [11]?
**A.** The Activity was 46%.

**Q.** What about the inhibition [12] of the same compound?
**A.** Its inhibition is 19.4%.
